Measured values reported in ChEMBL document CHEMBL3526151, “Reversible disulfide formation of the glutamate carboxypeptidase II inhibitor E2072 results in prolonged systemic exposures in vivo” (Drug Metab Dispos, 2012).

Key:
[1] = Drug recovery in cynomolgus monkey serum protein binding experiment; conditions: in vitro
[2] = Cmax in Sprague-Dawley rat plasma at 10 mg/kg, po administered as single dose by LC-MS/MS analysis; format: ADME, organism-based; design: dose 10 mg/kg, route oral
Outline: (§1)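 Male Sprague-Dawley rats were dosed orally with 10 mg/kg/day, either once or daily for 5 days; n = 4 per group. Blood was taken by cardiac puncture and liver, kidney, brain and sciatic nerve were collected at 0–8 h post-dose. Tissues were homogenized in PBS containing NEM at equal volume per gram. NEM-derivatized analyte was extracted with methanol and quantified by LC-MS/MS (1–5000 ng/ml). Cmax is the observed value.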

[3] = Oral bioavailability in Sprague-Dawley rat at 0.1 mg/kg administered via gavage measured under fasted conditions by LC-MS/MS analysis; format: ADME, organism-based; conditions: in vivo
[4] = Phase 1 metabolic stability in mouse liver microsomes assessed as compound remaining at 10 uM measured for 1 hr by LC-MS/MS analysis in absence of cofactors; format: ADME; conditions: read-out: Stability
Outline: (§2)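 Cofactor-free controls were run for each microsomal incubation: 0.5 mg/ml liver microsomes with 10 µM compound, omitting cofactors, so that cofactor-independent degradation could be measured. Samples were taken up to 1 h, quenched with acetonitrile containing internal standard, and the percent remaining was determined by LC-MS/MS.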

[5] = Phase 2 metabolic stability in human liver microsomes assessed as compound remaining at 10 uM measured for 1 hr by LC-MS/MS analysis in absence of cofactors; format: ADME; conditions: read-out: Stability
Outline: as §2

[6] = Phase 2 metabolic stability in rat liver microsomes assessed as compound remaining at 10 uM measured for 1 hr by LC-MS/MS analysis; format: ADME; conditions: read-out: Stability
Outline: (§3)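 Glucuronidation in liver microsomes of the named species, 0.5 mg/ml protein, compound at 10 μM final, in 50 mM Tris-HCl pH 7.5 with 8 mM MgCl2 and 25 μg/ml alamethicin. Preincubated at 37°C, then started with 2 mM UDPGA (final); cofactor-free controls run alongside. Duplicate reactions, sampled up to 1 h, quenched with cold acetonitrile plus internal standard; disappearance followed by LC-MS/MS.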

[7] = Tmax in Sprague-Dawley rat at 10 mg/kg, iv by LC-MS/MS analysis; format: ADME, organism-based; design: dose 10 mg/kg, route intravenous; conditions: in vivo
[8] = Oral bioavailability in Sprague-Dawley rat at 1 mg/kg administered via gavage measured under fasted conditions by LC-MS/MS analysis; format: ADME, organism-based; conditions: in vivo
[9] = Protein binding in Sprague-Dawley rat serum at 10 uM after 1 hr by LC-MS/MS analysis; format: ADME, cell-free; conditions: read-out: PB (converted)
Outline: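 Serum from the named species spiked to 10 μM and held 1 h at 37°C, then ultrafiltered through a 5000 Da cutoff device (45 min, 37°C, 1800g). Filtrate and unfiltered serum extracted and measured by LC-MS/MS; % bound = 100 − (Cu/Cs × 100).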

[10] = Apparent volume of distribution in Sprague-Dawley rat at 30 mg/kg, po administered via gavage measured under fasted conditions by LC-MS/MS analysis; format: ADME, organism-based; design: dose 30 mg/kg, route oral; conditions: in vivo
Outline: (§4)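 Fasted male Sprague-Dawley rats (280–330 g) received 0.1, 1, 10 or 30 mg/kg by oral gavage in 50 mM HEPES buffered saline, pH 7.4. Blood drawn at 0.25–24 h into heparin/NEM tubes; plasma analyzed by LC-MS/MS. Cmax taken as observed. AUC by linear trapezoidal rule with extrapolation by λz. Cl/F and Vd/F reported. Mean ± S.D., n = 4–9.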

[11] = Apparent oral clearance in Sprague-Dawley rat at 30 mg/kg, po administered via gavage measured under fasted conditions by LC-MS/MS analysis; format: ADME, organism-based; design: dose 30 mg/kg, route oral; conditions: in vivo
Outline: as §4

[12] = Cmax in Sprague-Dawley rat kidney at 10 mg/kg/day, po administered for 5 days measured per gm of tissue by LC-MS/MS analysis; format: ADME, organism-based; design: dose 10 mg/kg/day, route oral
Outline: as §1

[13] = Metabolic stability in Sprague-Dawley rat plasma assessed as compound remaining at 10 uM after 1 hr by LC-MS/MS analysis; format: ADME, cell-free; conditions: read-out: Stability
Outline: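 Compound at 5 and 10 µM was incubated at 37°C in Sprague-Dawley rat or cynomolgus monkey plasma. Aliquots taken at 0, 30 and 60 min were quenched with acetonitrile and analyzed by LC-MS/MS. Percent remaining = analyte/internal-standard area ratio at time t divided by that at time 0.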

[14] = Oral bioavailability in cynomolgus monkey at 5 mg/kg by LC-MS/MS analysis; format: ADME, organism-based, Macaca fascicularis; conditions: in vivo
Outline: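 Cynomolgus monkeys (n = 3) received a nominal 5 mg/kg dose in 50 mM HEPES, TCEP-treated to prevent disulfide formation. Dosing was either an IV bolus via cephalic or saphenous vein or oral. Arterial cannula blood was collected into NEM-containing heparinized tubes for up to 9 days and analyzed by LC-MS/MS. Noncompartmental analysis gave t1/2 = 0.693/λz and F% = dose-normalized mean AUCinf p.o./i.v. ×100.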

[15] = Phase 1 metabolic stability in mouse liver microsomes assessed as compound remaining at 10 uM measured for 1 hr by LC-MS/MS analysis; format: ADME; conditions: read-out: Stability
Outline: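 Liver microsomes (0.5 mg/ml) were incubated with 10 µM compound (final) in 100 mM potassium phosphate, pH 7.4. An NADPH-regenerating system was present: 1.3 mM NADPH, 3.3 mM glucose 6-phosphate, 3.3 mM MgCl2, 0.4 U/ml G6PDH and 50 µM sodium citrate. Runs were in duplicate, with samples taken up to 1 h and quenched with acetonitrile containing internal standard. Loss of compound was followed by LC-MS/MS.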

[16] = Phase 2 metabolic stability in monkey liver microsomes assessed as compound remaining at 10 uM measured for 1 hr by LC-MS/MS analysis in absence of cofactors; format: ADME, Macaca mulatta; conditions: rhesus monkey, read-out: Stability
Outline: as §2

[17] = Phase 2 metabolic stability in human liver microsomes assessed as compound remaining at 10 uM measured for 1 hr by LC-MS/MS analysis; format: ADME; conditions: read-out: Stability
Outline: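 For glucuronidation, compound was preincubated at 37°C in 50 mM Tris-HCl, pH 7.5, with 0.5 mg/ml liver microsomes, 8 mM MgCl2 and 25 µg/ml alamethicin. Reactions were started in duplicate with 2 mM UDPGA (final). Samples were taken up to 1 h, quenched with acetonitrile containing internal standard, and compound disappearance was measured by LC-MS/MS.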

[18] = Phase 2 metabolic stability in mouse liver microsomes assessed as compound remaining at 10 uM measured for 1 hr by LC-MS/MS analysis in absence of cofactors; format: ADME; conditions: read-out: Stability
Outline: as §3

[19] = Phase 1 metabolic stability in human liver microsomes assessed as compound remaining at 10 uM measured for 1 hr by LC-MS/MS analysis in absence of cofactors; format: ADME; conditions: read-out: Stability
Outline: as §2

[20] = AUC(0 to last) in Sprague-Dawley rat at 1 mg/kg, iv administered as bolus injection measured under fasted conditions by LC-MS/MS analysis; format: ADME, organism-based; design: time 0 - last, dose 1 mg/kg, route intravenous; conditions: plasma
Outline: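 Male Sprague-Dawley rats (280–330 g), jugular vein cannulated, fasted overnight until 4 h post-dose. Single tail-vein bolus of 0.1, 1, 10 or 30 mg/kg in 50 mM HEPES buffered saline, pH 7.4. Blood drawn 0–24 h into heparin tubes containing NEM. Plasma quantified by LC-MS/MS after NEM derivatization. Noncompartmental analysis: AUClast by linear trapezoidal rule, Cl = dose/AUC0-∞. Mean ± S.D., n = 4–9.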

[21] = Cmax in Sprague-Dawley rat liver at 10 mg/kg/day, po administered for 5 days measured per gm of tissue by LC-MS/MS analysis; format: ADME, organism-based; design: dose 10 mg/kg/day, route oral
Outline: as §1

Structure (SMILES): O=C(O)c1cccc(-c2cccc(CCS)c2C(=O)O)c1
- Drug recovery [1]: 80%
- Cmax [2]: 4920 ng/mL
- bioavailability [3]: 17.4%
- remaining at 1 h, 10 µM [4]: > 90%
- remaining at 1 h, 10 µM [5]: > 90%
- remaining at 1 h, 10 µM [6]: > 90%
- Tmax [7]: 6.6 min
- bioavailability [8]: 23.7%
- fraction unbound at 1 h, 10 µM [9]: 0.025
- Vd/F [10]: 2.39 L/kg
- CL/F [11]: 8.5 mL/min/kg
- Cmax [12]: 388 ng/g
- remaining at 1 h, 10 µM [13]: 64.5%
- bioavailability [14]: 39.1%
- remaining at 1 h, 10 µM [15]: > 90%
- remaining at 1 h, 10 µM [16]: > 90%
- remaining at 1 h, 10 µM [17]: > 90%
- remaining at 1 h, 10 µM [18]: > 90%
- remaining at 1 h, 10 µM [19]: > 90%
- AUC(0-t) [20]: 12700 ng·h/mL
- Cmax [21]: 457 ng/g
